Source: ChEMBL document CHEMBL3352255, “Tailor-made fluorescent trilobolide to study its biological relevance” (J Med Chem, 2014)
Activity calls are given as the source filed them. The calls are words filed in the database; no cut-off is given here.

Tests used:
LNCaP [1] = experiment: Cytotoxicity against human LNCAP cells after 24 hrs by WST-1 assay; type: functional, cell-based
Procedure, shortened: (§1)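 Dark cytotoxicity (no light exposure) by WST-1 tetrazolium-to-formazan conversion reflecting metabolic activity; compounds tested at concentrations up to 50 μM for 24, 48 or 72 h; IC50 taken as concentration giving 50% inhibition of cell viability.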

LNCaP [2] = experiment: Cytotoxicity against human LNCAP cells after 48 hrs by WST-1 assay; type: functional, cell-based; procedure, shortened: as §1
LNCaP [3] = experiment: Cytotoxicity against human LNCAP cells after 72 hrs by WST-1 assay; type: functional, cell-based; procedure, shortened: as §1
[4] = Cytotoxicity against human PC3 cells after 24 hrs by WST-1 assay; type: functional, cell-based; settings: PC-3, 24 h; procedure, shortened: as §1
[5] = Cytotoxicity against human PC3 cells after 48 hrs by WST-1 assay; type: functional, cell-based; settings: PC-3, 48 h; procedure, shortened: as §1
[6] = Cytotoxicity against human PC3 cells after 72 hrs by WST-1 assay; type: functional, cell-based; settings: PC-3, 72 h; procedure, shortened: as §1
C2C12 [7] = experiment: Cytotoxicity against mouse C2C12 cells after 24 hrs by WST-1 assay; type: functional, cell-based; settings: C2C12, 24 h; procedure, shortened: as §1
C2C12 [8] = experiment: Cytotoxicity against mouse C2C12 cells after 48 hrs by WST-1 assay; type: functional, cell-based; settings: C2C12, 48 h; procedure, shortened: as §1
C2C12 [9] = experiment: Cytotoxicity against mouse C2C12 cells after 72 hrs by WST-1 assay; type: functional, cell-based; settings: C2C12, 72 h; procedure, shortened: as §1
U2OS [10] = experiment: Cytotoxicity against human U2OS cells after 24 hrs by WST-1 assay; type: functional, cell-based; procedure, shortened: as §1
U2OS [11] = experiment: Cytotoxicity against human U2OS cells after 48 hrs by WST-1 assay; type: functional, cell-based; procedure, shortened: as §1
U2OS [12] = experiment: Cytotoxicity against human U2OS cells after 72 hrs by WST-1 assay; type: functional, cell-based; procedure, shortened: as §1
MCF7 [13] = experiment: Cytotoxicity against human MCF7 cells after 24 hrs by WST-1 assay; type: functional, cell-based; settings: MCF7, 24 h; procedure, shortened: as §1
MCF7 [14] = experiment: Cytotoxicity against human MCF7 cells after 48 hrs by WST-1 assay; type: functional, cell-based; settings: MCF7, 48 h; procedure, shortened: as §1
MCF7 [15] = experiment: Cytotoxicity against human MCF7 cells after 72 hrs by WST-1 assay; type: functional, cell-based; settings: MCF7, 72 h; procedure, shortened: as §1
[16] = Cytotoxicity against human MIAPaCa2 cells after 24 hrs by WST-1 assay; type: functional, cell-based; settings: MIA PaCa-2, 24 h; procedure, shortened: as §1
[17] = Cytotoxicity against human MIAPaCa2 cells after 48 hrs by WST-1 assay; type: functional, cell-based; settings: MIA PaCa-2, 48 h; procedure, shortened: as §1
[18] = Cytotoxicity against human MIAPaCa2 cells after 72 hrs by WST-1 assay; type: functional, cell-based; settings: MIA PaCa-2, 72 h; procedure, shortened: as §1
HT-29 [19] = experiment: Cytotoxicity against human HT-29 cells after 24 hrs by WST-1 assay; type: functional, cell-based; settings: HT-29, 24 h; procedure, shortened: as §1
HT-29 [20] = experiment: Cytotoxicity against human HT-29 cells after 48 hrs by WST-1 assay; type: functional, cell-based; settings: HT-29, 48 h; procedure, shortened: as §1
HT-29 [21] = experiment: Cytotoxicity against human HT-29 cells after 72 hrs by WST-1 assay; type: functional, cell-based; settings: HT-29, 72 h; procedure, shortened: as §1
[22] = Cytotoxicity against rat peritoneal cells assessed as reduction in cell viability at 40 uM after 24 hrs by WST-1 assay; type: cell-based
Rattus norvegicus [23] = organism: Rattus norvegicus; experiment: Induction of LPS-induced NO production in rat peritoneal cells after 24 hrs using DAR-2 probe by fluorescence assay; type: functional, cell-based
U2OS [24] = experiment: Cellular uptake in human U2OS cells at 5 uM after 24 hrs by fluorescence microscopy; type: ADME, cell-based
Procedure, shortened: (§2)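 Live-cell fluorescence microscopy of Bodipy-labelled conjugates (green emission), 5 μM, uptake followed at 10, 20, 40 min and 1, 3, 5, 24 h. Cells stained with Bodipy dye alone served as control for dye-driven localization.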

[25] = Cellular uptake in human PC3 cells at 5 uM after 24 hrs by fluorescence microscopy; type: ADME, cell-based; settings: pc-3, 24 h; procedure, shortened: as §2
LNCaP [26] = experiment: Cellular uptake in human LNCAP cells at 5 uM after 24 hrs by fluorescence microscopy; type: ADME, cell-based; procedure, shortened: as §2
MCF7 [27] = experiment: Cellular uptake in human MCF7 cells at 5 uM after 24 hrs by fluorescence microscopy; type: ADME, cell-based; settings: mcf7, 24 h
HeLa = experiment: Cellular uptake in human HeLa cells at 5 uM after 24 hrs by fluorescence microscopy; type: ADME, cell-based; procedure, shortened: as §2
[28] = Cellular uptake in human MIAPaCa2 cells at 5 uM after 24 hrs by fluorescence microscopy; type: ADME, cell-based; settings: mia paca-2, 24 h; procedure, shortened: as §2
A549 = experiment: Cellular uptake in human A549 cells at 5 uM after 24 hrs by fluorescence microscopy; type: ADME, cell-based; settings: a549, 24 h; procedure, shortened: as §2
C2C12 [29] = experiment: Cellular uptake in mouse C2C12 cells at 5 uM after 24 hrs by fluorescence microscopy; type: ADME, cell-based; settings: c2c12, 24 h; procedure, shortened: as §2
[30] = Cellular uptake in HEK293T cells at 5 uM after 24 hrs by fluorescence microscopy; type: ADME, cell-based; settings: human, hek-293t; procedure, shortened: as §2
[31] = Cytotoxicity against rat peritoneal cells assessed as reduction in cell viability at 40 uM after 24 hrs by WST-1 assay
Rattus norvegicus [32] = organism: Rattus norvegicus; experiment: Induction of TNFalpha production in rat peritoneal cells at 0.01 to 40 uM after 24 hrs by ELISA; type: functional, cell-based

Row | SMILES | IC50 (LNCaP [1]) | IC50 (LNCaP [2]) | IC50 (LNCaP [3]) | IC50 [4] | IC50 [5] | IC50 [6] | IC50 (C2C12 [7]) | IC50 (C2C12 [8]) | IC50 (C2C12 [9]) | IC50 (U2OS [10]) | IC50 (U2OS [11]) | IC50 (U2OS [12]) | IC50 (MCF7 [13]) | IC50 (MCF7 [14]) | IC50 (MCF7 [15]) | IC50 [16] | IC50 [17] | IC50 [18] | IC50 (HT-29 [19]) | IC50 (HT-29 [20]) | further results
1 | C/C=C(/C)C(=O)O[C@@H]1C[C@H]2C(=C1C)[C@@H]1OC(=O)[C@@](C)(O)[C@@]1(O)[C@@H](OC(=O)CCOCCOCCOCCOCCOCCOCCOCCOCCOCCOCCn1cc(COc3ccc(C4=C5C=CC=[N+]5[B-](F)(F)n5cccc54)cc3)nn1)C[C@]2(C)OC(C)=O | > 50 µM | > 50 µM | > 50 µM | > 50 µM | > 50 µM | > 50 µM | > 50 µM | > 50 µM | > 50 µM | > 50 µM | > 50 µM | > 50 µM | > 50 µM | 48 µM | 47.3 µM | > 50 µM | 50 µM | 41.1 µM | > 50 µM | > 50 µM | IC50 (HT-29 [21]): > 50 µM; Activity [22]: Non-toxic; Activity (Rattus norvegicus [23]): Dose-dependent effect; Drug uptake (U2OS [24]): Not Active; Drug uptake [25]: Not Active; Drug uptake (LNCaP [26]): Not Active; Drug uptake (MCF7 [27]): Not Active; Drug uptake (HeLa): Not Active; Drug uptake [28]: Not Active; Drug uptake (A549): Not Active; Drug uptake (C2C12 [29]): Not Active; Drug uptake [30]: Not Active; Activity [31]: Non-toxic
2 | C/C=C(/C)C(=O)O[C@@H]1C[C@H]2C(=C1C)[C@@H]1OC(=O)[C@@](C)(O)[C@@]1(O)[C@@H](OC(=O)CCOCCOCCOCCOCCn1cc(COCCOCCOCCOCCNC(=O)CCOCCOCCOCCOCCn3cc(COc4ccc(C5=C6C=CC=[N+]6[B-](F)(F)n6cccc65)cc4)nn3)nn1)C[C@]2(C)OC(C)=O | > 50 µM | > 50 µM | > 50 µM | > 50 µM | > 50 µM | > 50 µM | > 50 µM | > 50 µM | > 50 µM | > 50 µM | > 50 µM | > 50 µM | > 50 µM | > 50 µM | > 50 µM | > 50 µM | > 50 µM | > 50 µM | > 50 µM | > 50 µM | IC50 (HT-29 [21]): > 50 µM; Activity [22]: Non-toxic; Activity (Rattus norvegicus [23]): Dose-dependent effect; Drug uptake (U2OS [24]): Not Active; Drug uptake [25]: Not Active; Drug uptake (LNCaP [26]): Not Active; Drug uptake (MCF7 [27]): Not Active; Drug uptake (HeLa): Not Active; Drug uptake [28]: Not Active; Drug uptake (A549): Not Active; Drug uptake (C2C12 [29]): Not Active; Drug uptake [30]: Not Active; Activity [31]: Non-toxic
3 | F[B-]1(F)n2cccc2C=C2C=CC=[N+]21 | > 50 µM | > 50 µM | > 50 µM | 1.5 µM | 3.1 µM | 5.6 µM | > 50 µM | > 50 µM | > 50 µM | > 50 µM | > 50 µM | > 50 µM | > 50 µM | > 50 µM | > 50 µM | > 50 µM | > 50 µM | > 50 µM | > 50 µM | > 50 µM | IC50 (HT-29 [21]): > 50 µM; Activity (Rattus norvegicus [23]): inactive; Activity (Rattus norvegicus [32]): inactive
4 | C/C=C(/C)C(=O)O[C@@H]1C[C@H]2C(=C1C)[C@@H]1OC(=O)[C@@](C)(O)[C@@]1(O)[C@@H](OC(=O)Cn1cc(COc3ccc(C4=C5C=CC=[N+]5[B-](F)(F)n5cccc54)cc3)nn1)C[C@]2(C)OC(C)=O | > 50 µM | 3.5 µM | > 50 µM | 2.2 µM | 2.9 µM | 3.2 µM | > 50 µM | > 50 µM | > 50 µM | > 50 µM | > 50 µM | > 50 µM | > 50 µM | > 50 µM | > 50 µM | > 50 µM | > 50 µM | > 50 µM | > 50 µM | > 50 µM | IC50 (HT-29 [21]): > 50 µM; Activity [22]: Non-toxic; Activity (Rattus norvegicus [23]): Dose-dependent effect; Drug uptake (U2OS [24]): Not Active; Drug uptake [25]: Not Active; Drug uptake (LNCaP [26]): Not Active; Drug uptake (MCF7 [27]): Not Active; Drug uptake (HeLa): Not Active; Drug uptake [28]: Not Active; Drug uptake (A549): Not Active; Drug uptake (C2C12 [29]): Not Active; Drug uptake [30]: Not Active; Activity [31]: Non-toxic
